Experimental data reported in PubChem BioAssay AID493227 (Broad Institute, 2011).
Values joined by “and” are separate entries in the source; they are usually repeats but may differ in a detail not shown here. Identical values can stand only once. Active and inactive are the calls of the source.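 How the source made its calls: active means fitted curve reaches 40% activation at a dose no higher than the top dose validly tested; inconclusive means flat curve between 30 and 70% activation, or poor fit; inactive means the rest, including signal moving against the expected rise.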

Columns and labels:
[1] = system: U2OS HRE-luciferase reporter, luminescence, HIF activation; assay: HIF pathway reporter activators – cell-based, luminescence, U2OS HRE-luc, dry powder, set 8, dose response (AID 493227)
Procedure, shortened: (§1)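 Material: human U2OS osteosarcoma cells stably carrying 3×HRE-luciferase reporter. Input: 6,000 cells per well. Technique: Steady-Glo luminescence. Medium: phenol red-free DMEM with 10% FBS, no hygromycin. Times: 24 h plating, 24 h compound treatment.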

[2] = as above; conditions: U2OS HRE-luciferase reporter, luminescence, HIF activation; at 38 µM (top of the series)
Procedure, shortened: as §1

Structure (SMILES)	AC40 [1]	activation [2]
Cc1ccc(Nc2nc(-c3ccccn3)nnc2-c2ccccc2)cn1	3.28 µM	–
c1ccc(-c2nnc(-c3ccccn3)nc2N2CCN(c3ccncc3)CC2)cc1	2.35 µM	–
C[C@@H](Nc1nc(-c2ccccn2)nnc1-c1ccccc1)C1CCCCC1	1.88 µM	–
O=C(Nc1cn2ccccc2n1)c1cc(-c2ccccc2)on1	–	-5.39% (inactive)
Cn1c(NC(=O)c2cc(-c3ccccc3)on2)nc2ccccc21	–	5.66% (inactive)
Cc1ccc(CNC(=O)c2cc(-c3ccccc3)on2)cc1	–	-27% (inactive)
O=C(c1cc(-c2ccccc2)on1)N1CCC(N2CCCC2)CC1	–	-2.94% (inactive)
c1ccc(-c2nnc(-c3ccccn3)nc2NCCN2CCOCC2)cc1	1.96 µM	–
O=C(NCc1ccccc1)c1cc(-c2ccccc2)on1	> 38 µM (inactive)	–
c1ccc(-c2nnc(-c3ccccn3)nc2NCc2ccccn2)cc1	8.01 µM	–
CN1CCN(c2nc(-c3ccccn3)nnc2-c2ccccc2)CC1	3.01 µM	–
O=C(NCCCO)c1cc(-c2ccccc2)on1	5.37 µM	–
O=C(NCCCCO)c1cc(-c2ccccc2)on1	1.65 µM	–
O=C(c1cc(-c2ccccc2)on1)N1CCc2cccnc21	–	-1.93% (inactive)
CN(C)CCNC(=O)c1cc(-c2ccccc2)on1	> 38 µM (inactive)	–
O=C(NCCCN1CCOCC1)c1cc(-c2ccccc2)on1	7.62 µM	–
c1ccc(-c2nnc(-c3ccccn3)nc2NCCCN2CCOCC2)cc1	3.61 µM	–
O=C(c1cc(-c2ccccc2)on1)N1CCC(N2CCOCC2)CC1	–	-9.31% (inactive)
O=C(Nc1ncc(-c2ccccc2)o1)c1cc(-c2ccccc2)on1	–	-20.6% (inactive)
c1ccc(-c2nnc(-c3ccccn3)nc2N2CCC(N3CCOCC3)CC2)cc1	2.18 µM	–
Cc1ccc(CNc2nc(-c3ccccn3)nnc2-c2ccccc2)cc1C	0.364 µM	–
Oc1ccc(CN2CCC(Cc3ccccc3)CC2)c2cccnc12	11.1 µM	–

Structure (SMILES)	AC40 [1]	activation [2]
Cc1cccc(CNc2nc(-c3ccccn3)nnc2-c2ccccc2)c1	2.09 µM	–
O=C(Nc1cnc2ccccc2c1)c1cc(-c2ccccc2)on1	–	22.1% (inactive)
Cc1ccc(NC(=O)c2cc(-c3ccccc3)on2)cn1	–	-3.16% (inactive)
O=C(NC1CCc2ccccc2C1)c1cc(-c2ccccc2)on1 (stereo not drawn)	–	-11.6% (inactive)
Cc1cccc(Nc2nc(-c3ccccn3)nnc2-c2ccccc2)n1	1.89 µM	–
O=C(Nc1nc2ccccc2s1)c1cc(-c2ccccc2)on1	–	9.05% (inactive)
c1ccc(-c2cccc(CNc3nc(-c4ccccn4)nnc3-c3ccccc3)c2)cc1	0.06 µM	–
COc1ccccc1N1CCN(Cc2ccc(O)c3ncccc23)CC1	11.8 µM	–
O=C(NCCN1CCCCC1)c1cc(-c2ccccc2)on1	> 38 µM (inactive)	–
OCC1CCN(Cc2ccc(O)c3ncccc23)CC1	15.9 µM	–
c1ccc(-c2cnc(Nc3nc(-c4ccccn4)nnc3-c3ccccc3)s2)cc1	10.7 µM	–
O=C(NC1Cc2ccccc2C1)c1cc(-c2ccccc2)on1	> 38 µM (inactive)	–
CN1CCN(C(=O)c2cc(-c3ccccc3)on2)CC1	–	-33.9% (inactive)
c1ccc(CCNc2nc(-c3ccccn3)nnc2-c2ccccc2)cc1	1.35 µM	–
COc1ccc(CNc2nc(-c3ccccn3)nnc2-c2ccccc2)cc1	0.782 µM	–
CC(C)(C)OC(=O)N1CCN(Cc2ccc(O)c3ncccc23)CC1	> 38 µM (inactive)	–
c1ccc(-c2nnc(-c3ccccn3)nc2Nc2cnc3ccccc3n2)cc1	3.83 µM	–
O=C(NCCN1CCOCC1)c1cc(-c2ccccc2)on1	8.1 µM	–
Cn1c(-c2ccccc2)cnc1NC(=O)c1cc(-c2ccccc2)on1	–	8.45% (inactive)
Cc1ccccc1CNC(=O)c1cc(-c2ccccc2)on1	–	17.1% (inactive)
C[C@H](Nc1nc(-c2ccccn2)nnc1-c1ccccc1)C1CCCCC1	1.16 µM	–
O=C(NCCCn1ccnc1)c1cc(-c2ccccc2)on1	4.16 µM	–

Structure (SMILES)	AC40 [1]	activation [2]
c1ccc(-c2nnc(-c3ccccn3)nc2NCc2cccnc2)cc1	3.73 µM	–
Cc1cccc(NC(=O)c2cc(-c3ccccc3)on2)n1	> 38 µM (inactive)	–
c1ccc(-c2nnc(Nc3nc(-c4ccccn4)nnc3-c3ccccc3)s2)cc1	0.582 µM	–
Cc1cccc(CNC(=O)c2cc(-c3ccccc3)on2)c1	> 38 µM (inactive)	–
Oc1ccc(CN2CCC3CCCCC3C2)c2cccnc12 (stereo not drawn)	4.8 µM	–
c1ccc(-c2nnc(-c3ccccn3)nc2N2CCC(c3ccccc3)C2)cc1 (stereo not drawn)	0.509 µM	–
Cn1c(-c2ccccc2)cnc1Nc1nc(-c2ccccn2)nnc1-c1ccccc1	4.17 µM	–
Oc1ccc(CNC2Cc3ccccc3C2)c2cccnc12	8.12 µM	–
c1ccc(-c2nnc(-c3ccccn3)nc2Nc2nc3ccccc3s2)cc1	2.87 µM	–
Oc1ccc(CNC2CCc3ccccc32)c2cccnc12 (stereo not drawn)	13.9 µM	–
Cc1ccc(CNc2nc(-c3ccccn3)nnc2-c2ccccc2)cc1	1.28 µM	–
Clc1cccc(CNc2nc(-c3ccccn3)nnc2-c2ccccc2)c1	0.826 µM	–
O=C(Nc1ccc2ccccc2n1)c1cc(-c2ccccc2)on1	–	-20.3% (inactive)
CC(C)(C)c1ccc(CNc2nc(-c3ccccn3)nnc2-c2ccccc2)cc1	0.393 µM	–
OCCCNc1nc(-c2ccccn2)nnc1-c1ccccc1	7.76 µM	–
O=C(c1cc(-c2ccccc2)on1)N1CCN(c2ccncc2)CC1	–	-11.8% (inactive)
CC1CN(Cc2ccc(O)c3ncccc23)CC(C)O1 (stereo not drawn)	36.6 µM	–
CCCCNC(=O)c1cc(-c2ccccc2)on1	3.17 µM	–
C[C@@H](Nc1nc(-c2ccccn2)nnc1-c1ccccc1)c1ccccc1	1.61 µM	–
Oc1ccc(CN2CCc3ccccc3C2)c2cccnc12	2.32 µM	99.2% (inactive)
c1ccc(-c2nnc(-c3ccccn3)nc2N2CCC(C3CCCCC3)C2)cc1 (stereo not drawn)	–	2190% (inactive)
C=CCNc1nc(-c2ccccn2)nnc1-c1ccccc1	1.3 µM	–

Structure (SMILES)	AC40 [1]	activation [2]
O=C(NCC1CCCCC1)c1cc(-c2ccccc2)on1	–	15.7% (inactive)
O=C(c1cc(-c2ccccc2)on1)N1CCC(CO)CC1	–	-18% (inactive)
c1ccc(CNc2nc(-c3ccccn3)nnc2-c2ccccc2)cc1	3.22 µM	–
c1ccc(-c2csc(Nc3nc(-c4ccccn4)nnc3-c3ccccc3)n2)cc1	13.9 µM	–
c1ccc(-c2nnc(-c3ccccn3)nc2NCCc2ccccn2)cc1	3.14 µM	–
c1ccc(-c2nnc(-c3ccccn3)nc2NCC2CCOCC2)cc1	5.01 µM	–
c1ccc(-c2nnc(-c3ccccn3)nc2NCC2CC2)cc1	2.77 µM	–
c1ccc(-c2ccc(CNc3nc(-c4ccccn4)nnc3-c3ccccc3)cc2)cc1	0.379 µM	–
CC(C)(C)CCNC(=O)c1cc(-c2ccccc2)on1	5.03 µM	–
O=C(Nc1nc(-c2ccccc2)cs1)c1cc(-c2ccccc2)on1	–	-11.1% (inactive)
c1ccc(-c2nnc(-c3ccccn3)nc2NCC2CCCCC2)cc1	1.28 µM	–
O=C(Nc1ncc2ccccc2n1)c1cc(-c2ccccc2)on1	–	8.54% (inactive)
COc1cccc(CNc2nc(-c3ccccn3)nnc2-c2ccccc2)c1	1.31 µM	–
O=C(Nc1nnc(-c2ccccc2)s1)c1cc(-c2ccccc2)on1	–	6.25% (inactive)
CN(C)c1nc(-c2ccccn2)nnc1-c1ccccc1	6.62 µM	–
CC(Nc1nc(-c2ccccn2)nnc1-c1ccccc1)c1ccccc1 (stereo not drawn)	0.875 µM	–
CC(C)(C)CCNc1nc(-c2ccccn2)nnc1-c1ccccc1	1.41 µM and 0.785 µM	–
OCC1CCN(c2nc(-c3ccccn3)nnc2-c2ccccc2)CC1	12.1 µM	–
Cc1ccccc1CNc1nc(-c2ccccn2)nnc1-c1ccccc1	2.08 µM	–
O=C(NCC1CC1)c1cc(-c2ccccc2)on1	1.5 µM	–
N#CC1(c2ccccc2)CCN(Cc2ccc(O)c3ncccc23)CC1	14.5 µM	–
